Assay results published in ChEMBL document CHEMBL3870302, “Computer-aided identification, synthesis and evaluation of substituted thienopyrimidines as novel inhibitors of HCV replication” (Eur J Med Chem, 2016).

Experiments:
[1] = Selectivity index, ratio of CC50 for human HuH5.2 cells to EC50 for hepatitis C virus genotype 1b infected in human HuH5.2 cells; type: toxicity, cell-based; conditions: HuH5.2 cells, read-out: Ratio CC50/EC50
Method in brief: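 Ratio of CC50 (MTS metabolic read-out, 72 h) to EC50 (replicon luciferase read-out, 72 h), both measured in parallel on Huh 5-2 genotype 1b replicon cells.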

[2] = Cytotoxicity against human HuH5.2 cells assessed as reduction in metabolic activity after 72 hrs by MTS assay; type: toxicity, cell-based, Huh-5-2; conditions: HuH5.2 cells
Method in brief: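 Run in parallel with the replicon assay: Huh 5-2 replicon cells, 6 500 cells/well, compound series for 72 h at 37 °C, 5% CO2. Medium then replaced with 5% MTS in phenol red-free medium for 1.5 h. Absorbance at 498 nm expressed as % untreated cells; CC50 from dose-response curve as 50% reduction in metabolic activity, mean of ≥2 experiments.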

[3] = test system: Hepatitis C virus; assay: Antiviral activity against Hepatitis C virus genotype 1b infected in human HuH5.2 cells after 72 hrs by luciferase reporter gene assay; type: functional, cell-based, Hepacivirus hominis
Method in brief: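 Huh 5-2 cells with genotype 1b I389luc-ubi-neo/NS3-3'/5.1 subgenomic replicon, seeded 6 500 cells/well in DMEM/10% FCS without Geneticin, overnight 37 °C. Compound (DMSO stock diluted in medium) in 1:5 four-step or 1:2 eight-step series, 72 h. Cells PBS-washed, lysed 5 min, luciferase luminescence read, converted to % untreated control; EC50 from dose-response curve, mean of ≥2 independent experiments.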

[4] = Inhibition of Hepatitis C virus genotype 1b (con1) full length C-terminal His-tagged NS3 helicase expressed in Escherichia coli Rosette(DE3) assessed as inhibition of 5'-Cy5/3'-IAbRQ-labeled DNA unwinding activity by molecular beacon assay; set-up: species or system Hepatitis C virus (isolate Con1)
Method in brief: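 Molecular beacon unwinding assay: 25 mM MOPS pH 6.5, 1.25 mM MgCl2, 5% DMSO, 5 µg/ml BSA, 0.01% Tween20, 0.05 mM DTT, 5 nM fluorescent DNA substrate, 12.5 nM NS3h, 1 mM ATP.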

[5] = Hepatitis C virus, genotype 1b, Huh-5-2, 72 h

Structure (SMILES)	selectivity ratio [1]	CC50 at 72 h [2]	EC50 [3, 5]	EC90 [3, 5]	IC50 [4]	EC50 [3]	EC90 [3]
NNc1ncnc2sc3c(c12)CCCC3	10.7	247 µM	23.1 µM	47.4 µM			
O=C(NNc1ncnc2sc3c(c12)CCCC3)c1ccco1	1.2	230 µM	199 µM				
C/C(=N/Nc1ncnc2sc3c(c12)CCC3)c1ccccn1	11.9	14 µM	1.18 µM	1.44 µM	> 1000 µM		
C/C(=N\Nc1ncnc2sc3c(c12)CCCC3)c1cccs1	2	46 µM	23 µM				
O=C(NNc1ncnc2sc3c(c12)CCC3)c1cnccn1	31.4	2.97 µM	0.0945 µM	< 0.256 µM			
O=C(NNc1ncnc2sc3c(c12)CCCC3)c1ccccn1	5.27	7.75 µM	1.47 µM	0.819 µM	> 1000 µM		
C/C(=N\Nc1nc(C)nc2sc3c(c12)CCCC3)c1ccccc1O	> 2.5	> 284 µM	115 µM	> 94.6 µM			
O=C(NNc1ncnc2sc3c(c12)CCCC3)c1ccccc1O	233	63.6 µM	0.273 µM	0.567 µM	> 1000 µM		
C/C(=N\Nc1ncnc2sc3c(c12)CCCC3)c1ccc(O)cc1		> 295 µM	> 295 µM	> 295 µM			
C/C(=N\Nc1ncnc2sc3ccccc3c12)c1cnccn1	6.4	1.99 µM	0.415 µM	0.858 µM			
O=C(NNc1ncnc2sccc12)c1ccccc1O	> 27	> 349 µM	12 µM	> 38.8 µM			
Cc1cc(O)cc(O)c1/C=N/NC(=O)COc1ccc2ccccc2c1	27.3	51.9 µM	1.9 µM				
COc1ccc(C(N)=O)cc1NS(=O)(=O)c1cccc2cccnc12		> 140 µM	> 140 µM	> 140 µM			
O=C(NNc1ncnc2sccc12)c1cc(O)ccc1O	> 60	> 165 µM	2.75 µM	9.4 µM			
O=C(NNc1ncnc2sc3c(c12)CCCC3)c1cccnc1	> 2.4	> 307 µM	128 µM	> 307 µM			
COc1cccc(C2=Nn3c(CN4CCC(C)CC4)nnc3SC2)c1	> 1.1	> 139 µM	130 µM	> 139 µM			
C/C(=N\Nc1ncnc2sc3c(c12)CCCC3)c1ccco1	3.2	58.9 µM	18.2 µM				
CCc1ccc(S(=O)(=O)Nc2cc3c(C(=O)OC)c(C)oc3c3ccccc23)cc1	4.3	4.7 µM	1.1 µM				
O=S(=O)(Nc1ccc(O)c(Sc2ncn[nH]2)c1)c1cccc2ccccc12	> 2.9	> 126 µM	42.2 µM				
O=C(NNc1ncnc2sc3ccccc3c12)c1ccccc1O	130	108 µM	0.832 µM	1.6 µM			
COC(=O)c1ccc(N2C(=O)CC(S/C(=N\c3ccccc3)NCc3ccc4c(c3)OCO4)C2=O)cc1 (stereo not given)	4.9	62.6 µM	12.8 µM				
O=C(Nc1ccc(S(=O)(=O)O)c2ccccc12)c1ccc(C(=O)Nc2ccc(S(=O)(=O)O)c3ccccc23)cc1		> 86 µM	> 86 µM	> 86 µM			
CC(=O)Nc1ccc(/C=C2\C=C(C(O)c3ccc(NC(C)=O)cc3)c3ccccc32)cc1 (stereo not given)	2.3	48.8 µM	21.5 µM				
COc1cc2nc(CN3CCC(C(N)=O)CC3)[nH]c(=O)c2cc1OC		> 144 µM	> 144 µM	> 144 µM			
C/C(=N/Nc1ncnc2sc(Cl)c(C)c12)c1ccccc1O	> 56.1	> 9.01 µM	0.17 µM				
C/C(=N/Nc1ncnc2sc3c(c12)CCC3)c1cnccn1	1.6	1.12 µM	0.688 µM	< 0.839 µM			
c1cnc2c(Nc3ncnc4sc5c(c34)CCCC5)cccc2c1	> 1.6	> 301 µM	186 µM	> 100 µM			
O=C(NNc1ncnc2sc3c(c12)CCCC3)c1cccc(O)c1	> 1.4	> 294 µM	210 µM	> 220 µM			

Structure (SMILES)	selectivity ratio [1]	CC50 at 72 h [2]	EC50 [3, 5]	EC90 [3, 5]	IC50 [4]	EC50 [3]	EC90 [3]
O=C(NNc1ncnc2sc3ccccc3c12)c1ccccn1	3.3	1.54 µM	0.461 µM	1.01 µM			
CCOC(=O)c1cnc2c(ccc3ccccc32)c1Nc1ccc(C(=O)OC)cc1	5.2	56.2 µM	10.9 µM				
CCC[C@H](NC(=O)[C@@H]1[C@H]2CCC[C@H]2CN1C(=O)[C@@H](NC(=O)[C@@H](NC(=O)c1cnccn1)C1CCCCC1)C(C)(C)C)C(=O)C(=O)NC1CC1 [TELAPREVIR]	58.8		0.8 µM				
C/C(=N\Nc1ncnc2sc3c(c12)CCCC3)c1ccccc1	1.6	53.4 µM	33.6 µM	> 310 µM			
CCOc1cc(C2C(C(=O)OC)=C(C)NC3=C2C(=O)CC(c2ccc(OC)c(OC)c2)C3)ccc1O (stereo not given)	> 2.8	> 101 µM	36 µM				
C/C(=N\Nc1ncnc2sc3c(c12)CCCC3)c1cccnc1	> 3.9	> 309 µM	79.4 µM	> 103 µM			
C/C(=N\Nc1ncnc2sc3c(c12)CCCC3)c1ccccn1	6.9	7.59 µM	1.1 µM	3.48 µM			
COc1ccc(-c2c(C#N)c(SCC(N)=O)nc3c2CCCC3)cc1	> 1.1	> 142 µM	130 µM	> 142 µM			
O=C(NNc1ncnc2sc3c(c12)CCCC3)c1ccc[nH]1	1.1	160 µM	147 µM				
C/C(=N\Nc1ncnc2sc3c(c12)CCC3)c1cc(O)ccc1O	> 20.6	> 367 µM	17.8 µM	17.6 µM			
C/C(=N\Nc1ncnc2sc3c(c12)CCCC3)c1ccc[nH]1	3.7	19.5 µM	5.26 µM	12.8 µM			
CCOc1cccc(C(=O)Nc2cc(C(=O)OC)ccc2N2CCN(CC)CC2)c1	1.6	61.7 µM	38.9 µM				
COc1ccc(/C(C)=N/NC(=O)c2cc(O)cc(O)c2)c(OC)c1		> 151 µM	> 151 µM	> 151 µM			
COc1ccc(OC)c(/C(C)=N/Nc2ncnc3sc4c(c23)CCCC4)c1	1.8	98.5 µM	53.6 µM				
C/C(=N\Nc1ncnc2sc3c(c12)CCCC3)c1cccc(O)c1	> 1.1	> 443 µM	403 µM	> 443 µM			
Cc1nc(NNC(=O)c2ccccn2)c2c3c(sc2n1)CCCC3	> 38.1	> 2.95 µM	0.077 µM	0.32 µM			
O=C(CCN1C(=O)c2cccc3cccc(c23)C1=O)N1CCN(Cc2ccc3c(c2)OCO3)CC1	> 3.3	> 106 µM	32 µM				
C/C(=N\Nc1ncnc2sc3c(c12)CCCC3)c1cc(O)ccc1O (stereo in doubt; form 2)	> 128	> 282 µM				< 2.2 µM	135 µM
CCOc1ccc2sc(NS(=O)(=O)c3ccc(OC)c(OC)c3)nc2c1		> 127 µM	> 127 µM	> 127 µM			
C/C(=N/Nc1ncnc2sc(C)c(C)c12)c1ccccc1O	244	93.6 µM	0.384 µM	< 1.28 µM			
O=C(N/N=C\c1cccnc1)c1cc(-c2ccc3c(c2)OCO3)n[nH]1		> 149 µM	> 149 µM	> 149 µM			
C/C(=N\Nc1ncnc2sc3c(c12)CCCC3)c1cc(Cl)ccc1Cl	> 27.2	> 256 µM	9.41 µM	55.1 µM			
O=C(NNc1ncnc2sc3c(c12)CCCC3)c1cccs1	1.2	36.7 µM	31.1 µM				
C/C(=N/Nc1ncnc2sccc12)c1cnccn1	1.8	9.01 µM	5.04 µM	1.79 µM			
CCOc1cc(C)c(S(=O)(=O)N2CCN(Cc3ccc4c(c3)OCO4)CC2)cc1C	> 3.4	> 116 µM	34.5 µM				
COc1ccc(-c2c3c(nc4sc5c(O)nc(C)nc5c24)CCC3)cc1	6.1	128 µM	21 µM				
O=C(/C=C(/C(=O)O)c1ccccc1)Nc1ccc(N2CCN(CCO)CC2)cc1	> 0.19	> 126 µM	65 µM				
